The values below come from the RNAGym collection of RNA variant scans (doi:10.1002/anie.201605470).

To fix the notation:
B1: Osa-1-4 twister ribozyme (parent)
chain: CCGCCUAACACUGCCAAUGCCGGUCCCAAGCCCGGAUAAAAGUGGAGGGGGCGG

The data set covers variants of B1. The data set is described as follows: self-cleavage, relative activity (ratio to wild type); higher = more cleavage; co-transcriptional. The method, boiled down: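 The 48 positions downstream of the cleavage site in a 54-nucleotide Oryza sativa twister ribozyme template were synthesised at 97 % wild-type base and 1 % of each other base. The template was transcribed in vitro at 37 °C for 2 h, with self-cleavage allowed during transcription. Reads with or without upstream sequence after deep sequencing marked cleavage status, and relative activity is fraction cleaved normalised to wild type.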
Regarding CCGCCUAACACUGCCAAUGCCGGUCCCAAGCCGGGAUAAACGUGGAGGGGGCGG, the self-cleavage amounted to 0.09.
Take CCGCCUAACACUGCCAAUGCCGGUCCCAAGCCAGGAUAAACGUGGAGGGGGCGG: the self-cleavage is 0.13.
Under CCGCCUACCACUGCCAAUGCCGGUCCCAAGCCCGGAUAAAGGUGGAGGGGGCGG stands 0.09.
Under CCGCCUAGCACUGCCAAUGCCGGUCCCAAGCCCGGAUAAAGGUGGAGGGGGCGG stands 0.19.
Under CCGCCUAACACUGCCAAUGCCGGUCCCAAGCCCGGAUAAACGUGGAGGGCGCGG stands 0.93.
For CCGCCUAACACUGCCAAUGCCGGUCCCAAGCCCGGAUAAACGUGGAGGGUGCGG, the self-cleavage was 1.
The figure for CCGCCUAACACUGCCAAUGCCGGUCCCAAGCCCGGAUAAACGUGGAGGGAGCGG is 0.37; for CCGCCUAACACUGCCAAUGCCGGUCCCAAGCCCGGAUAAACGUGGAGGGGGGGG it is 1.04.
In the case of CCGCCUAACACUGCCAAUGCCGGUCCCAAGCCCGGAUAAACGUGGAGGGGGAGG, the self-cleavage was 0.94.
As for CCGCCUAACACUGCCAAUGCCGGUCCCAAGCCCGGAUAAACGUGGAGGGGGUGG, the self-cleavage was determined as 1.03.
Regarding CCGCCUAACACUGCCAAUCCCGGUCCCAAGCCCGGAUAAACGUGGAGGGGGCGG, the self-cleavage was determined as 0.14.
CCGCCUAACACUGCCAAUACCGGUCCCAAGCCCGGAUAAACGUGGAGGGGGCGG: the self-cleavage was found to be 0.74.
On to CCGCCUAACACUGCCAAUUCCGGUCCCAAGCCCGGAUAAACGUGGAGGGGGCGG, for which the self-cleavage was 0.15.
The figure for CCGCCUAACACUGCCAAUGCCGGUCCCAAGCCCGGAAAAACGUGGAGGGGGCGG is 0.92; for CCGCCUAACACUGCCAAUGCCGGUCCCAAGCCCGGAGAAACGUGGAGGGGGCGG it is 1.02.
The figure for CCGCCUAACACUGCCAAUGCCGGUCCCAAGCCCGGACAAACGUGGAGGGGGCGG is 1.
For the variant CCGCCUAACACUGCCAAUGCCGAUCCCAAGCCCGGAUAAACGUGGAGGGGGCGG, the self-cleavage came to 0.29.
Under CCGCCUAACACUGCCAAUGCCGCUCCCAAGCCCGGAUAAACGUGGAGGGGGCGG stands 0.06; under CCGCCUAACACUGCCAAUGCCGUUCCCAAGCCCGGAUAAACGUGGAGGGGGCGG, 0.06; under CCGCCUAACACUGCCAAUGCCGGUCCCAAGCCCGGAUAAACGUGGAGGAGGCGG, 0.11.
The figure for CCGCCUAACACUGCCAAUGCCGGUCCCAAGCCCGGAUAAACGUGGAGGCGGCGG is 0.08; for CCGCCUAACACUGCCAAUGCCGGUCCCAAGCCCGGAUAAACGUGGAGGUGGCGG it is 0.12; for CCGCCUCACACUGCCAAUGCCGGUCCCAAGCCCGGAUAAAGGUGGAGGGGGCGG it is 0.05.
The figure for CCGCCUGACACUGCCAAUGCCGGUCCCAAGCCCGGAUAAAGGUGGAGGGGGCGG is 0.14; for CCGCCUUACACUGCCAAUGCCGGUCCCAAGCCCGGAUAAAGGUGGAGGGGGCGG it is 0.08.
In the case of CCGCCUAACACUGCCAAUGCCGGUACCAAGCCCGGAUAAACGUGGAGGGGGCGG, the self-cleavage turned out to be 0.08.
Under CCGCCUAACACUGCCAAUGCCGGUUCCAAGCCCGGAUAAACGUGGAGGGGGCGG stands 0.8; under CCGCCUAACACUGCCAAUGCCGGUGCCAAGCCCGGAUAAACGUGGAGGGGGCGG, 0.08; under CCGCCUAACACUGCCAAUGCCGGUCCCAAGACCGGAUAAACGUGGAGGGGGCGG, 0.04.
The figure for CCGCCUAACACUGCCAAUGCCGGUCCCAAGGCCGGAUAAACGUGGAGGGGGCGG is 0.09.
For CCGCCUAACACUGCCAAUGCCGGUCCCAAGUCCGGAUAAACGUGGAGGGGGCGG, the self-cleavage worked out at 0.8.
Consider CCGCCUAACACUGCCAAUGCCGGUCCCAAGCCCGGAUAAACGUGGAAGGGGCGG, for which the self-cleavage was determined as 0.17.
Under CCGCCUAACACUGCCAAUGCCGGUCCCAAGCCCGGAUAAACGUGGACGGGGCGG stands 0.09; under CCGCCUAACACUGCCAAUGCCGGUCCCAAGCCCGGAUAAACGUGGAUGGGGCGG, 0.2; under CCGCCUAACACUGCCAAUGCCGGUCCGAAGCCCGGAUAAACGUGGAGGGGGCGG, 0.06.
The figure for CCGCCUAACACUGCCAAUGCCGGUCCUAAGCCCGGAUAAACGUGGAGGGGGCGG is 0.12.
In the case of CCGCCUAACACUGCCAAUGCCGGUCCAAAGCCCGGAUAAACGUGGAGGGGGCGG, the self-cleavage was found to be 0.13.
Under CCGCCUAACACUGCCAAUGCCGGUCACAAGCCCGGAUAAACGUGGAGGGGGCGG stands 0.06; under CCGCCUAACACUGCCAAUGCCGGUCGCAAGCCCGGAUAAACGUGGAGGGGGCGG, 0.09; under CCGCCUAACACUGCCAAUGCCGGUCUCAAGCCCGGAUAAACGUGGAGGGGGCGG, 0.8.
Under CCGCCUAACACUUCCAAUGCCGGUCCCAAGCCCGGAUAAACGUGGAGGGGGCGG stands 0.04; under CCGCCUAACACUACCAAUGCCGGUCCCAAGCCCGGAUAAACGUGGAGGGGGCGG, 0.08; under CCGCCUAACACUCCCAAUGCCGGUCCCAAGCCCGGAUAAACGUGGAGGGGGCGG, 0.02.
For the variant CCGCCUAACACUGCCAAUGCCGGUCCCAAGCCCAGAUAAACGUGGAGGGGGCGG, the self-cleavage turned out to be 0.76.
Take CCGCCUAACACUGCCAAUGCCGGUCCCAAGCCCUGAUAAACGUGGAGGGGGCGG: the self-cleavage turned out to be 0.73.
Regarding CCGCCUAACACUGCCAAUGCCGGUCCCAAGCCCCGAUAAACGUGGAGGGGGCGG, the self-cleavage turned out to be 0.32.
The figure for CCGCCUAACACUGCCAAUGCCGGUCCCAAGCCCGGAUAAACGGGGAGGGGGCGG is 0.12.
The figure for CCGCCUAACACUGCCAAUGCCGGUCCCAAGCCCGGAUAAACGCGGAGGGGGCGG is 0.22; for CCGCCUAACACUGCCAAUGCCGGUCCCAAGCCCGGAUAAACGAGGAGGGGGCGG it is 0.45.
